Rows were chosen to be rich in hits. Some 1.5% of all compounds tested hit in one or more screens of this group.
PG9 Ab binder – small molecules binding HIV-1 gp120 antibody PG9. AID 624416. TR-FRET gp120-PG9 antibody binding. 360,000 tested, 0.43% active. inhibition, % at 6.7 µM; in the data active means inhibition above about 8.5%
NR1D1 modulator – modulators of human Rev-erb alpha DNA binding | activity, % at 10 µM | 370,000 tested, 0.79% active | Rev-erbα–FITC-DNA binding, fluorescence polarization, 90 min | P20393;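 active means activity above about 14%, limit read from the data; passing the limit was not always enough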;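 further: 0% = DMSO wells with 35 nM protein and 100% = DMSO wells with 750 nM protein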
NR2E3 ag-1 – activates human photoreceptor nuclear receptor NR2E3; GST-NR2E3/biotin-RetCOR TR-FRET, 1536-well; Q9Y5X4; 320,000 tested, 0.12% active; inhibition of corepressor binding, % at 4.78 µM;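 active means percent inhibition above the cutoff of mean plus 3 SD of all tested compounds, set per screening campaign, cut at about 20% in these data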;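 further: 0% = DMSO wells and 100% = biotin wells as full block of FRET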
Target sequence (Q9Y5X4 whole entry, looked up): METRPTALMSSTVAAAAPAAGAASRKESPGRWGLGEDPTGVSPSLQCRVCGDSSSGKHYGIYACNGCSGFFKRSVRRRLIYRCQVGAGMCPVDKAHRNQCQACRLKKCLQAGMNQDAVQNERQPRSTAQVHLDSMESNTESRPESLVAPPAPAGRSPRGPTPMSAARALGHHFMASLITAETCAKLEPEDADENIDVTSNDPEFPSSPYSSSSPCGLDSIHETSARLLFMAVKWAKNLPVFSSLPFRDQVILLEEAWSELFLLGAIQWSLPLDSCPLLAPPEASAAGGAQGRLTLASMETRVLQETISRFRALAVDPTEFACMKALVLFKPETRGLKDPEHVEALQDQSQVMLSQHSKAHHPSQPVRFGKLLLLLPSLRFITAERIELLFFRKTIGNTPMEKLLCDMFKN
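Test system – NR2E3–RetCOR corepressor complex · Quantity – NR2E3 fusion 1.35 nM · Buffer or medium – Tris pH 7.5 · Incubation – Compound–protein incubation for 5 h at 4 °C · Technique – TR-FRET, Eu(K)-anti-GST donor, streptavidin-D2 acceptor, ex 340, em 617/671 nm · Evaluation – percent inhibition of 671/617 nm emission ratio versus biotin and DMSO controls · Plate – 1536-well format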
NR2E3 ag-2 – human photoreceptor-specific nuclear receptor agonism. inhibition of corepressor binding, % at 3.98 µM. CHO-S Gal4-NCOR/VP16-NR2E3 two-hybrid, luciferase. Q9Y5X4. 360,000 tested, 0.35% active;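 active means inhibition above the mean of all tested compounds plus 3 SD, cut at about 70% in these data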;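 further: 0% = DMSO with NR2E3 transfected cells and 100% = cells lacking NR2E3 construct; higher means lower luciferase signal from less NR2E3 corepressor binding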
NR1D1 mod conf – confirmation of modulators of human Rev-erb alpha DNA binding | shares compounds with NR1D1 modulator | Rev-erb alpha FITC-DNA binding, fluorescence polarization, 90 min | activation, % at 25 µM | 3,000 tested, 61% active | AID 1259319;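 active means activation at or above a set limit, or at least 3 SD above the negative control mean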;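 further: 0% = 35 nM protein with DMSO and 100% = 750 nM protein high control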
RORg DNA counter – RORgamma DNA-binding activity, dose-response counter-screen | shares compounds with NR1D1 modulator | purified RORgamma protein-FITC-DNA binding, fluorescence polarization | IC50, µM | 910 tested, 8% active | AID 1259320;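 active means Compounds whose fitted half-maximal concentration for disrupting protein-DNA binding is below 10 micromolar; the record names Rev-erb in its text, so the target is in doubt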
Starred values were filed as active, the others as inactive; nt = no result given.

SMILES | PG9 Ab binder | NR1D1 modulator | NR2E3 ag-1 | NR2E3 ag-2 | NR1D1 mod conf | others
Cc1ccc2nc(-c3cccc(Br)c3)cc(C(=O)NCC3CCCO3)c2c1 (stereo not given) | -3 | 24* | 1 | -14 | 9
CCCCCCNC(=O)C(C#N)c1nc2ccccc2nc1N1CCCC1 (stereo not given) | -3 | -2 | 2 | 0 | nt
CCOC(=O)c1c(NC(=O)CSc2nc3ccccc3s2)sc(C(C)=O)c1C | -1 | 25* | 4 | 19 | 43* | RORg DNA counter=>40
CCOC(=O)c1sc(NC(=O)c2ccc(S(=O)(=O)N(CC)CC)cc2)nc1C | 0 | 152* | 0 | -3 | 94* | RORg DNA counter=>40
Cc1noc(C)c1NC(=O)N(C)C[C@H]1Oc2ccc(NC(=O)Cc3ccccc3)cc2C(=O)N([C@H](C)CO)C[C@@H]1C | 1 | -9 | nt | 8 | nt
COc1ccc(-c2nnc(-c3cc4ccccc4oc3=O)o2)cc1 | 0 | 24* | -2 | 1 | 24*
COc1ccc(CNC(=O)C2CCC(CNS(=O)(=O)c3cccc4nsnc34)CC2)cc1 (stereo not given) | 1 | 72* | 4 | -26 | 52* | RORg DNA counter=>40
CC(C)CCNc1nnnc2c1sc1nc(N3CCOCC3)c3c(c12)CC(C)(C)SC3 | -1 | 21* | 4 | -6 | 5
CCN1C(=O)c2cccc3c(N)ccc(c23)C1=O | -8 | 240* | -6 | -21 | 246* | RORg DNA counter=5.3*
COCCCn1c(=O)c2ccccc2n(Cc2cc(C(=O)OC)ccc2OC)c1=O | -2 | -5 | 1 | 20 | nt
O=C(COc1nnnc2ccccc12)N1CCCc2ccccc21 | 0 | 0 | 3 | 10 | nt
COc1ccc(NC(=O)c2sc3ncn(CC(=O)N4CCN(c5ccccn5)CC4)c(=O)c3c2C)c(OC)c1 | 0 | 48* | 1 | 7 | 13
Cc1cc(C)c(C#N)c(SCCS(=O)(=O)c2ccc(Cl)cc2)n1 | 1 | 3 | -5 | 6 | nt
COc1ccc(OCc2nn3c(-c4cccc(OC)c4)nnc3s2)cc1 | -2 | -1 | -2 | -12 | nt
C=CCC1(CC=C)CCCN1C(=O)c1cc(COc2cccc(OC)c2)on1 | -1 | 2 | -1 | 14 | nt
CC(=O)N(C(C)=O)N1C(=O)c2cccc3c(N4CCOCC4)ccc(c23)C1=O | -6 | 17* | -5 | 1 | 18
Cc1ccc2nsnc2c1S(=O)(=O)N(Cc1ccco1)Cc1cc2cccc(C)c2[nH]c1=O | nt | 26* | -1 | -26 | 14
Cc1cc(C)nc(NC(=O)CSc2nc3cc(Cl)ccc3s2)n1 | -2 | 2 | 2 | 11 | nt
CCCNC(=O)c1cc(-c2ccccc2)c(N2CCCCC2)s1 | 3 | 93* | 3 | -22 | 27*
CC(C)c1nc2sc3c(NCc4ccco4)ncnc3c2c2c1COC(C)(C)C2 | 1 | 1 | -3 | 22 | nt
Cc1cc(O)c(/C=N/OCc2ccc(Cl)cc2Cl)c(=O)o1 | -1 | 4 | 2 | -5 | nt
CCOc1ccccc1C1NC(=O)NC(C)=C1C(=O)OC1CCCCC1 (stereo not given) | -1 | 2 | 2 | 0 | nt
CC(=O)c1ccc(NC(=O)Nc2ccc(NS(=O)(=O)c3ccc(C)cc3)cc2)cc1 | 7 | 5 | 0 | 8 | nt
Cc1cccc(NC(=O)C2CCCN(c3nnc(-n4cccc4)s3)C2)c1C (stereo not given) | nt | 2 | nt | nt | nt
CC1=Nc2ccccc2/C1=C/c1sc(=S)n(-c2cccc(C(=O)O)c2)c1O | 0 | 48* | nt | -8 | 52* | RORg DNA counter=>40
SMILES | PG9 Ab binder | NR1D1 modulator | NR2E3 ag-1 | NR2E3 ag-2 | NR1D1 mod conf | others
S=C(Nc1ccccc1I)OC1CCC12CCC(c1ccccc1)CC2 (stereo not given) | nt | 5 | nt | nt | nt
CC(C)Sc1nnc([C@H](Cc2c[nH]c3ccccc23)NC(=O)OC(C)(C)C)o1 | -1 | 2 | 1 | 5 | nt
COc1ccc(-c2oc(=O)c3cc(OC)c(OC)cc3c2C#C[C@]2(O)CC[C@H]3[C@@H]4CCc5cc(OC)ccc5[C@H]4CC[C@@]32C)cc1 | -1 | 30* | nt | -8 | 3
CCCn1c(=O)c(C(=O)NCCc2ccc(Cl)cc2)c(O)c2ccccc21 | -2 | -5 | nt | 0 | nt
CCN1C(=O)CSC1=NC12CC3CC(CC(C3)C1)C2 | 0 | 49* | 2 | -12 | 58* | RORg DNA counter=>40
Cn1cc(C2=C(c3ccc(Cl)cc3Cl)C(=O)NC2=O)c2ccccc21 | -2 | 36* | 4 | 10 | 20*
Cc1nc2ccccc2n1CC(O)COc1ccc(Br)cc1 (stereo not given) | -1 | 5 | -1 | 9 | nt

From PubChem BioAssay
